Laboratory results: publication PMC9065027 (RSC Advances, 2019)

Columns and labels:
[1] = test system: amastigote parasite Leishmania amazonensis; settings: cited from earlier work
LdNH = experiment: NMR Saturation Transfer Difference; format: binding, Leishmania donovani; settings: 100 μM LdNH, 2 mM compound, 2 s saturation time
In short: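 STD spectra acquired in alternating scans, on-resonance at −1 ppm and off-resonance at 20 ppm. DPFGSE water suppression, 2 s saturation time, 1024 scans.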

HSV-1 = settings: cited from earlier work
HSV-2 = settings: cited from earlier work

| SMILES | leishmanicidal activity IC50 [1] | IC50 ([1]; read-out: leishmanicidal activity IC50, value in brackets) | STD signals in presence of LdNH (LdNH) | anti-viral activity EC50 (HSV-1) | anti-viral activity EC50 (HSV-2) |
| --- | --- | --- | --- | --- | --- |
| C[C@@H]1O[C@@H](Oc2c(-c3ccc(O)cc3)oc3cc(O)cc(O)c3c2=O)[C@H](O)[C@H](O)[C@H]1O [compound 1, kaempferol 3-O-α-L-rhamnopyranoside] | 70 µg/mL | 162 µM | only weak resonances | – | – |
| C[C@@H]1O[C@@H](Oc2c(-c3ccc(O)cc3)oc3cc(O)cc(O)c3c2=O)[C@H](O[C@@H]2OC[C@@H](O)[C@H](O)[C@H]2O)[C@H](O)[C@H]1O [compound 2, kaempferol 3-O-β-D-xylopyranosyl-(1→2)-α-L-rhamnopyranoside] | – | – | much more intense | 7.4 µg/mL | 9.0 µg/mL |
